Experimental data published in ChEMBL document CHEMBL1144731, “Structure-dependent inhibition of bladder and pancreatic cancer cell growth by 2-substituted glycyrrhetinic and ursolic acid derivatives” (Bioorg Med Chem Lett, 2008).

Legend:
Type in all cases: functional, cell-based
[1] = Cytotoxicity against human Panc28 cells
Summary of the method: (§1)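 Cells seeded at 3×10^4 per well in DMEM:Ham's F-12 with 2.5% charcoal-stripped FBS and allowed 24 h to attach. Then exposed to DMSO vehicle or compound, with medium and compound renewed every 48 h. Cell number counted at set times on a Coulter particle counter. Triplicate runs; IC50 obtained by linear regression.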

[2] = Cytotoxicity against human 253JBV cells; summary of the method: as §1
PANC-1 = test: Cytotoxicity against human Panc1 cells; summary of the method: as §1
[3] = Cytotoxicity against human KU7 cells; summary of the method: as §1

Row | SMILES | IC50 [1] [µM] | IC50 [2] [µM] | IC50 (PANC-1) [µM] | IC50 [3] [µM]
1 | COC(=O)[C@@]1(C)CC[C@]2(C)CC[C@]3(C)C(=CC(=O)[C@@H]4[C@@]5(C)C=C(C#N)C(=O)C(C)(C)[C@@H]5CC[C@]43C)[C@@H]2C1 | 1.8 | 0.25 | 1.22 | 1.59
2 | COC(=O)[C@@]1(C)CC[C@]2(C)CC[C@]3(C)C(=CC(=O)[C@@H]4[C@@]5(C)C=C(C(F)(F)F)C(=O)C(C)(C)[C@@H]5CC[C@]43C)[C@@H]2C1 | 1.14 | 0.67 | 0.82 | 0.38
3 | COC(=O)[C@]12CC[C@@H](C)[C@H](C)[C@H]1C1=CC[C@@H]3[C@@]4(C)C=C(C#N)C(=O)C(C)(C)[C@@H]4CC[C@@]3(C)[C@]1(C)CC2 | 0.97 | 0.17 | 0.53 | 0.3
4 | COC(=O)[C@]12CC[C@@H](C)[C@H](C)[C@H]1C1=CC[C@@H]3[C@@]4(C)CC[C@H](O)C(C)(C)[C@@H]4CC[C@@]3(C)[C@]1(C)CC2 [METHYL URSOLATE] | 10.6 | 6.13 | 11.8 | 8.95
5 | COC(=O)[C@@]1(C)CC[C@]2(C)CC[C@]3(C)[C@H](C(=O)C=C4[C@@]5(C)C=C(I)C(=O)C(C)(C)[C@@H]5CC[C@]43C)[C@@H]2C1 | 3.66 | 3.62 | 4.45 | 2.61
6 | COC(=O)[C@]12CC[C@@H](C)[C@H](C)[C@H]1C1=CC[C@@H]3[C@@]4(C)C=C(I)C(=O)C(C)(C)[C@@H]4CC[C@@]3(C)[C@]1(C)CC2 | 13.5 | 4.9 | 6.91 | 6.02
7 | COC(=O)[C@@]1(C)CC[C@]2(C)CC[C@]3(C)C(=CC(=O)[C@@H]4[C@@]5(C)C=C(P(=O)(OC)OC)C(=O)C(C)(C)[C@@H]5CC[C@]43C)[C@@H]2C1 | 8.14 | 7.9 | 6.11 | 3.73
8 | COC(=O)[C@@]1(C)CC[C@]2(C)CC[C@]3(C)C(=CC(=O)[C@@H]4[C@@]5(C)C=C(S(C)(=O)=O)C(=O)C(C)(C)[C@@H]5CC[C@]43C)[C@@H]2C1 | 9.75 | 12 | 7.69 | 3.34
9 | COC(=O)[C@@]1(C)CC[C@]2(C)CC[C@]3(C)C(=CC(=O)[C@@H]4[C@@]5(C)C=C(I)C(=O)C(C)(C)[C@@H]5CC[C@]43C)[C@@H]2C1 | 12.8 | 2.67 | 4.08 | 3.04
10 | COC(=O)[C@]12CC[C@@H](C)[C@H](C)[C@H]1C1=CC[C@@H]3[C@@]4(C)C=C(C(F)(F)F)C(=O)C(C)(C)[C@@H]4CC[C@@]3(C)[C@]1(C)CC2 | 1.13 | 0.17 | 0.65 | 0.47
11 | CC1(C)C(=O)C(C#N)=C[C@]2(C)[C@H]3C(=O)C=C4[C@@H]5C[C@@](C)(C(=O)O)CC[C@]5(C)CC[C@@]4(C)[C@]3(C)CC[C@@H]12 | 7.32 | 6.1 | 3.81 | 5.88
12 | COC(=O)[C@@]1(C)CC[C@]2(C)CC[C@]3(C)[C@H](C(=O)C=C4[C@@]5(C)C=C(C(F)(F)F)C(=O)C(C)(C)[C@@H]5CC[C@]43C)[C@@H]2C1 | 1.13 | 0.36 | 0.68 | 1.37
